The source made the active and inactive calls. The rule behind the calls is not given here.
Key:
[1] = test system: Mus musculus; experiment: Protective effect against adenine-induced chronic renal failure in ig dosed Kunming mouse assessed as decrease in serum creatinine levels administered as qd for 4 successive weeks by picric acid colorimetric method; format: functional, organism-based
How it was run: (§1)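 Adenine-fed CRF model in male Kunming mice (20 ± 5 g) housed at 18–20 °C on a 12 h light/dark cycle. Oral dosing at 100 or 200 mg kg–1, with or without Haikunshenxi capsule; ten mice per group. Serum creatinine, BUN, total protein and albumin measured, each group compared with the model group.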

[2] = test system: Mus musculus; experiment: Protective effect against adenine-induced chronic renal failure in ig dosed Kunming mouse assessed as increase in total protein levels in serum administered as qd for 4 successive weeks by coomassie brilliant blue method; format: functional, organism-based; how it was run: as §1
[3] = test system: Mus musculus; experiment: Protective effect against adenine-induced chronic renal failure in ig dosed Kunming mouse assessed as increase in albumin levels in serum administered as qd for 4 successive weeks by bromocresol green colorimetric method; format: functional, organism-based; how it was run: as §1
[4] = test system: Mus musculus; experiment: Protective effect against adenine-induced chronic renal failure in Kunming mouse assessed as kidney index at 100 mg/kg, ig qd administered for 4 successive weeks with haikunshenxi capsule measured 24 hrs post last dose (reference value: 1.94 +/- 0.03 mg/g); format: functional
How it was run: (§2)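 Male Kunming mice (20 ± 5 g) were housed on a 12 h light/dark cycle at 18–20 °C. Chronic renal failure was induced by long-term dietary adenine. The melanin was given orally at 100 or 200 mg kg–1, alone or with Haikunshenxi capsule as positive drug, with ten mice per group. Weight growth rate (%) and kidney index (mg g–1) were recorded.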

[5] = test system: Mus musculus; experiment: Protective effect against adenine-induced chronic renal failure in Kunming mouse assessed as kidney index at 200 mg/kg, ig qd administered for 4 successive weeks with haikunshenxi capsule measured 24 hrs post last dose (reference value: 1.94 +/- 0.03 mg/g); format: functional; how it was run: as §2
[6] = test system: Mus musculus; experiment: Protective effect against adenine-induced chronic renal failure in Kunming mouse assessed as nephridial SOD levels at 200 mg/kg, ig qd administered for 4 successive weeks by hydroxylamine method (reference value: 30.45 +/- 1.12 U/mg); format: functional
[7] = test system: Mus musculus; experiment: Protective effect against adenine-induced chronic renal failure in Kunming mouse assessed as nephridial CAT levels at 100 mg/kg, ig qd administered for 4 successive weeks by visible spectrometry method (reference value: 44.13 +/- 1.25 U/mg); format: functional
[8] = test system: Mus musculus; experiment: Protective effect against adenine-induced chronic renal failure in Kunming mouse assessed as nephridial CAT levels at 200 mg/kg, ig qd administered for 4 successive weeks by visible spectrometry method (reference value: 44.13 +/- 1.25 U/mg); format: functional
[9] = test system: Mus musculus; experiment: Protective effect against adenine-induced chronic renal failure in Kunming mouse assessed as nephridial GSH-PX levels at 100 mg/kg, ig qd administered for 4 successive weeks by colorimetric method (reference value: 688.45 +/- 12.67 U/L); format: functional
[10] = test system: Mus musculus; experiment: Protective effect against adenine-induced chronic renal failure in Kunming mouse assessed as nephridial GSH-PX levels at 100 mg/kg, ig qd administered for 4 successive weeks with haikunshenxi capsule by colorimetric method (reference value: 688.45 +/- 12.67 U/L); format: functional
[11] = test system: Mus musculus; experiment: Protective effect against adenine-induced chronic renal failure in Kunming mouse assessed as nephridial GSH-PX levels at 200 mg/kg, ig qd administered for 4 successive weeks with haikunshenxi capsule by colorimetric method (reference value: 688.45 +/- 12.67 U/L); format: functional
[12] = test system: Mus musculus; experiment: Protective effect against adenine-induced chronic renal failure in Kunming mouse assessed as nephridial MDA levels at 100 mg/kg, ig qd administered for 4 successive weeks by thiobarbituric acid method (reference value: 5.05 +/- 0.15 nmol/ml); format: functional
[13] = test system: Mus musculus; experiment: Protective effect against adenine-induced chronic renal failure in ig dosed Kunming mouse assessed as increase in nephridial CAT levels administered as qd for 4 successive weeks by visible spectrometry method; format: functional, organism-based
How it was run: (§3)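 Male Kunming mice (20 ± 5 g) given dietary adenine to induce CRF, then dosed orally at 100 or 200 mg kg–1, with or without Haikunshenxi capsule; n = 10 per group. Kidney homogenate assayed for SOD and CAT (U mg–1 protein), GSH-Px (U L–1), GSH (mg g–1 protein) and MDA (nmol mL–1).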

[14] = test system: Mus musculus; experiment: Protective effect against adenine-induced chronic renal failure in ig dosed Kunming mouse assessed as increase in nephridial GSH-PX levels administered as qd for 4 successive weeks by colorimetric method; format: functional, organism-based; how it was run: as §3
[15] = test system: Mus musculus; experiment: Protective effect against adenine-induced chronic renal failure in ig dosed Kunming mouse assessed as increase in nephridial CAT levels administered as qd for 4 successive weeks with haikunshenxi capsule by visible spectrometry method; format: functional, organism-based; how it was run: as §3
[16] = test system: Mus musculus; experiment: Protective effect against adenine-induced chronic renal failure in Kunming mouse assessed as nephridial TNF-alpha levels at 100 mg/kg, ig qd administered for 4 successive weeks (reference value: 250.15 +/- 8.10 pg/ml); format: functional
[17] = test system: Mus musculus; experiment: Protective effect against adenine-induced chronic renal failure in Kunming mouse assessed as nephridial TNF-alpha levels at 200 mg/kg, ig qd administered for 4 successive weeks (reference value: 250.15 +/- 8.10 pg/ml); format: functional
[18] = test system: Mus musculus; experiment: Protective effect against adenine-induced chronic renal failure in Kunming mouse assessed as nephridial IL-1beta levels at 100 mg/kg, ig qd administered for 4 successive weeks (reference value: 18.34 +/- 0.25 pg/ml); format: functional
[19] = test system: Mus musculus; experiment: Protective effect against adenine-induced chronic renal failure in Kunming mouse assessed as nephridial IL-1beta levels at 200 mg/kg, ig qd administered for 4 successive weeks with haikunshenxi capsule (reference value: 18.34 +/- 0.25 pg/ml); format: functional
[20] = test system: Mus musculus; experiment: Protective effect against adenine-induced chronic renal failure in ig dosed Kunming mouse assessed as decrease in nephridial IL-1beta levels administered as qd for 4 successive weeks; format: functional, organism-based
How it was run: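 CRF model made by chronic dietary adenine in male Kunming mice (20 ± 5 g); oral dosing at 100 or 200 mg kg–1, alone or with Haikunshenxi capsule; ten mice per group. Kidney tissue TNF-α, IL-1β and IL-6 measured as pg per mg protein, and iNOS activity as U mg–1 protein.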

[21] = test system: Mus musculus; experiment: Protective effect against adenine-induced chronic renal failure in Kunming mouse assessed as reduction in number of adenine crystals in kidney at 200 mg/kg, ig qd administered for 4 successive weeks by haematoxylin and eosin dye-based optical microscopic method; format: functional, organism-based
How it was run: (§4)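 Kidneys were taken from male Kunming mice given an adenine diet plus oral melanin (100 or 200 mg kg–1), with or without Haikunshenxi capsule, ten per group. Histological sections were examined at 400× for glomeruli, tubules, adenine crystals, tubular atrophy and interstitial fibrosis.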

[22] = test system: Mus musculus; experiment: Protective effect against adenine-induced chronic renal failure in Kunming mouse assessed as reduction in renal tubular atrophy at 200 mg/kg, ig qd administered for 4 successive weeks by haematoxylin and eosin dye-based optical microscopic method; format: functional, organism-based; how it was run: as §4
[23] = test system: Mus musculus; experiment: Protective effect against adenine-induced chronic renal failure in Kunming mouse assessed as reduction in renal tubular atrophy at 200 mg/kg, ig qd administered for 4 successive weeks with haikunshenxi capsule by haematoxylin and eosin dye-based optical microscopic method; format: functional, organism-based; how it was run: as §4
[24] = test system: Mus musculus; experiment: Protective effect against adenine-induced chronic renal failure in ig dosed Kunming mouse assessed as reduction in kidney index administered as qd for 4 successive weeks measured 24 hrs post last dose

Cc1c(=O)c(=O)c2c3c[nH]c4c(C)c(=O)c(=O)c(c5c[nH]c1c52)c43
Activity [1]: Dose-dependent effect
Activity [2]: Dose-dependent effect
Activity [3]: Dose-dependent effect
Activity [4]: 1.18 mg/g
Activity [5]: 1.13 mg/g
Activity [6]: 38.25 U/mg
Activity [7]: 60.53 U/mg
Activity [8]: 64.45 U/mg
Activity [9]: 743.09 U/L
Activity [10]: 850.44 U/L
Activity [11]: 878.91 U/L
Activity [12]: 3.95 nmol/mL
Activity [13]: Dose-dependent effect
Activity [14]: Dose-dependent effect
Activity [15]: Dose-dependent effect
Activity [16]: 218.12 pg/mL
Activity [17]: 168.32 pg/mL
Activity [18]: 17.66 pg/mL
Activity [19]: 13.81 pg/mL
Activity [20]: Dose-dependent effect
Activity [21]: Active
Activity [22]: Active
Activity [23]: Active
Activity [24]: Dose-dependent effect

From ChEMBL document CHEMBL4257441, “Protection effect of intracellular melanin from Lachnum YM156 and Haikunshenxi capsule combination on adenine-induced chronic renal failure in mice” (Medchemcomm, 2017)
